Drawing on ChEMBL document CHEMBL1944507, “Structure-activity relationships for amide-, carbamate-, and urea-linked analogues of the tuberculosis drug (6S)-2-nitro-6-{[4-(trifluoromethoxy)benzyl]oxy}-6,7-dihydro-5H-imidazo[2,1-b][1,3]oxazine (PA-824)” (J Med Chem, 2012), this text covers MIC for 29 molecules.

As a reminder, the MIC is the lowest concentration found to suppress growth.

In brackets after ≈: the same amount, converted by molar mass.

Assay [1] deals with Mycobacterium tuberculosis. Description: Antimicrobial activity against Mycobacterium tuberculosis H37Rv ATCC 27294 harboring pFCA-lux AB gene measured under aerobic condition after 8 days by luminescence analysis. It is filed as functional. The conditions noted are these: H37Rv ATCC 27294, 192 h. The essentials: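 MABA: replicating M. tb H37Rv exposed to compound aerobically for 8 days. […] Mean of at least two independent determinations ± SD.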

In assay [2] the test system is Mycobacterium tuberculosis. Kind of assay: Antimicrobial activity against Mycobacterium tuberculosis H37Rv ATCC 27294 harboring pFCA-lux AB gene measured under anaerobic condition after 11 days by luminescence analysis. It is filed as functional. The conditions noted are these: H37Rv ATCC 27294, 264 h. The essentials: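 LORA: luminescence-based low-oxygen-recovery assay on nonreplicating M. tb, 11-day anaerobic exposure. MIC is the mean of at least two independent determinations ± SD.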

On to `O=C(CO[C@@H]1COc2nc([N+](=O)[O-])cn2C1)Nc1ccc(OC(F)(F)F)cc1`, for which the MIC in assay [1] was found to be 0.24 µM (≈ 0.0965 µg/mL); in assay [2], 7.8 µM (≈ 3.14 µg/mL).

`CN(C(=O)c1ccc(OC(F)(F)F)cc1)[C@@H]1COc2nc([N+](=O)[O-])cn2C1`: the minimal inhibitory concentration (MIC) in assay [1] was 22 µM (≈ 8.5 µg/mL); in assay [2], greater than 64 µM.

Take `O=C(N[C@@H]1COc2nc([N+](=O)[O-])cn2C1)Oc1ccc(OC(F)(F)F)cc1`: the MIC in assay [1] is greater than 64 µM; in assay [2], 64 µM (≈ 24.8 µg/mL).

Regarding `O=C(NCc1ccc(-c2ccc(C(F)(F)F)cc2)cc1)O[C@@H]1COc2nc([N+](=O)[O-])cn2C1`, the MIC is 0.24 µM (≈ 0.111 µg/mL) in assay [1] and greater than 32 µM in assay [2].

Take `O=C(NCc1ccc(-c2ccc(C(F)(F)F)nc2)cc1)N[C@@H]1COc2nc([N+](=O)[O-])cn2C1`: the minimal inhibitory concentration (MIC) in assay [1] was 0.4 µM (≈ 0.185 µg/mL); in assay [2], greater than 32 µM.

Regarding `O=C(N[C@@H]1COc2nc([N+](=O)[O-])cn2C1)OCc1ccc(-c2ccc(C(F)(F)F)cc2)cc1`, the MIC in assay [1] was 0.08 µM (≈ 0.037 µg/mL); in assay [2], 4.5 µM (≈ 2.08 µg/mL).

For the molecule `O=C(O[C@@H]1COc2nc([N+](=O)[O-])cn2C1)N1CC[C@H](Oc2ccc(OC(F)(F)F)cc2)C1`, the results for the minimum inhibitory concentration (MIC) in assay [1] and in assay [2] were 0.06 µM (≈ 0.0275 µg/mL) and 1.6 µM (≈ 0.733 µg/mL), respectively.

As for `O=C(Nc1cccc(-c2ccc(C(F)(F)F)cc2)c1)O[C@@H]1COc2nc([N+](=O)[O-])cn2C1`, the MIC was 0.04 µM (≈ 0.0179 µg/mL) in assay [1] and 1 µM (≈ 0.448 µg/mL) in assay [2].

For `O=C(COc1ccc(-c2ccc(F)cc2)cc1)N[C@@H]1COc2nc([N+](=O)[O-])cn2C1`, the results for the MIC in assay [1] and in assay [2] were 0.17 µM (≈ 0.0701 µg/mL) and 26 µM (≈ 10.7 µg/mL), respectively.

For `O=[N+]([O-])c1cn2c(n1)OC[C@@H](NS(=O)(=O)c1cccc(OC(F)(F)F)c1)C2`, the MIC in assay [1] and in assay [2] was greater than 64 µM in each case.

`O=[N+]([O-])c1cn2c(n1)OC[C@@H](NS(=O)(=O)c1ccc(OC(F)(F)F)cc1)C2`: the MIC in assay [1] is 9.7 µM (≈ 3.96 µg/mL); in assay [2], greater than 64 µM.

In the case of `O=[N+]([O-])c1cn2c(n1)OC[C@@H](OCc1cccc(OC(F)(F)F)c1)C2`, the MIC in assay [1] was determined as 0.36 µM (≈ 0.129 µg/mL); in assay [2] it was 2.1 µM (≈ 0.754 µg/mL).

Consider `O=C(NCc1ccc(-c2ccc(F)cc2)cc1)O[C@@H]1COc2nc([N+](=O)[O-])cn2C1`, for which the MIC is 0.11 µM (≈ 0.0454 µg/mL) in assay [1] and 4.5 µM (≈ 1.86 µg/mL) in assay [2].

Take `O=C(COc1ccc(OC(F)(F)F)cc1)N[C@@H]1COc2nc([N+](=O)[O-])cn2C1`: the MIC in assay [1] was 0.16 µM (≈ 0.0644 µg/mL); in assay [2], 10 µM (≈ 4.02 µg/mL).

For `O=C(Cc1ccc(-c2ccc(F)cc2)cc1)N[C@@H]1COc2nc([N+](=O)[O-])cn2C1`, the MIC in assay [1] worked out at 0.33 µM (≈ 0.131 µg/mL); in assay [2], 11 µM (≈ 4.36 µg/mL).

Consider `O=C(Nc1cccc(-c2ccc(C(F)(F)F)nc2)c1)N[C@@H]1COc2nc([N+](=O)[O-])cn2C1`, for which the MIC in assay [1] was determined as 0.22 µM (≈ 0.0986 µg/mL); in assay [2], 13 µM (≈ 5.83 µg/mL).

Regarding `O=C(NCc1ccc(OC(F)(F)F)cc1)N[C@@H]1COc2nc([N+](=O)[O-])cn2C1`, the figures for the MIC in assay [1] and in assay [2] were 0.27 µM (≈ 0.108 µg/mL) and 4.1 µM (≈ 1.65 µg/mL), respectively.

Turning to `O=C(COc1ccc(-c2ccc(C(F)(F)F)nc2)cc1)N[C@@H]1COc2nc([N+](=O)[O-])cn2C1`, the MIC in assay [1] was 0.69 µM (≈ 0.32 µg/mL); in assay [2], 30 µM (≈ 13.9 µg/mL).

Consider `O=C(COc1ccc(-c2ccc(OC(F)(F)F)cc2)cc1)N[C@@H]1COc2nc([N+](=O)[O-])cn2C1`, for which the MIC in assay [1] turned out to be 0.18 µM (≈ 0.0861 µg/mL); in assay [2], 25 µM (≈ 12 µg/mL).

In the case of `CN(C(=O)c1cccc(OC(F)(F)F)c1)[C@@H]1COc2nc([N+](=O)[O-])cn2C1`, the MIC in assay [1] is 24 µM (≈ 9.27 µg/mL); in assay [2], greater than 64 µM.

On to `O=C(Nc1ccc(-c2ccc(F)nc2)cc1)N[C@@H]1COc2nc([N+](=O)[O-])cn2C1`, for which the MIC in assay [1] came to 0.24 µM (≈ 0.0956 µg/mL); in assay [2], 11 µM (≈ 4.38 µg/mL).

As to `O=C(Nc1ccc(-c2ccc(C(F)(F)F)cc2)cc1)O[C@@H]1COc2nc([N+](=O)[O-])cn2C1`, the results for the MIC in assay [1] and in assay [2] were 0.055 µM (≈ 0.0247 µg/mL) and greater than 32 µM, respectively.

As to `O=C(Nc1cccc(-c2ccc(F)nc2)c1)N[C@@H]1COc2nc([N+](=O)[O-])cn2C1`, the figures for the MIC in assay [1] and in assay [2] were 0.23 µM (≈ 0.0916 µg/mL) and 15 µM (≈ 5.98 µg/mL), respectively.

In the case of `O=C(Nc1ccc(-c2ccnc(C(F)(F)F)c2)cc1)N[C@@H]1COc2nc([N+](=O)[O-])cn2C1`, the results for the MIC in assay [1] and in assay [2] were 0.36 µM (≈ 0.161 µg/mL) and 13 µM (≈ 5.83 µg/mL), respectively.

Turning to `O=C(N[C@@H]1COc2nc([N+](=O)[O-])cn2C1)OCc1ccc(-c2ccc(OC(F)(F)F)cc2)cc1`, the figures for the MIC in assay [1] and in assay [2] were 0.11 µM (≈ 0.0526 µg/mL) and 5 µM (≈ 2.39 µg/mL), respectively.

On to `O=C(Nc1cccc(-c2ccc(C(F)(F)F)nc2)c1)O[C@@H]1COc2nc([N+](=O)[O-])cn2C1`, for which the minimal inhibitory concentration (MIC) in assay [1] was found to be 0.11 µM (≈ 0.0494 µg/mL); in assay [2], 2.9 µM (≈ 1.3 µg/mL).

As for `O=C(Nc1ccc(-c2ccc(C(F)(F)F)nc2)cc1)N[C@@H]1COc2nc([N+](=O)[O-])cn2C1`, the MIC in assay [1] was 0.17 µM (≈ 0.0762 µg/mL); in assay [2], 17 µM (≈ 7.62 µg/mL).

Consider `O=C(N[C@@H]1COc2nc([N+](=O)[O-])cn2C1)OCc1ccc(-c2ccc(F)nc2)cc1`, for which the MIC amounted to 0.34 µM (≈ 0.141 µg/mL) in assay [1] and 4.3 µM (≈ 1.78 µg/mL) in assay [2].

For the molecule `O=C(Nc1cccc(-c2ccc(C(F)(F)F)cc2)c1)N[C@@H]1COc2nc([N+](=O)[O-])cn2C1`, the MIC is 0.035 µM (≈ 0.0157 µg/mL) in assay [1] and 3.6 µM (≈ 1.61 µg/mL) in assay [2].
